# Measured values: PMC11628833 (Acta Pharmaceutica Sinica. B, 2024)
# Key:
# human TLR7 = molecular target: T1, human TLR7 (Homo sapiens, UniProt Q9NYK1); test: SEAP reporter assay in HEK-Blue hTLR7 cells; assay type: cell-based
# T1 sequence (Q9NYK1 27-1049): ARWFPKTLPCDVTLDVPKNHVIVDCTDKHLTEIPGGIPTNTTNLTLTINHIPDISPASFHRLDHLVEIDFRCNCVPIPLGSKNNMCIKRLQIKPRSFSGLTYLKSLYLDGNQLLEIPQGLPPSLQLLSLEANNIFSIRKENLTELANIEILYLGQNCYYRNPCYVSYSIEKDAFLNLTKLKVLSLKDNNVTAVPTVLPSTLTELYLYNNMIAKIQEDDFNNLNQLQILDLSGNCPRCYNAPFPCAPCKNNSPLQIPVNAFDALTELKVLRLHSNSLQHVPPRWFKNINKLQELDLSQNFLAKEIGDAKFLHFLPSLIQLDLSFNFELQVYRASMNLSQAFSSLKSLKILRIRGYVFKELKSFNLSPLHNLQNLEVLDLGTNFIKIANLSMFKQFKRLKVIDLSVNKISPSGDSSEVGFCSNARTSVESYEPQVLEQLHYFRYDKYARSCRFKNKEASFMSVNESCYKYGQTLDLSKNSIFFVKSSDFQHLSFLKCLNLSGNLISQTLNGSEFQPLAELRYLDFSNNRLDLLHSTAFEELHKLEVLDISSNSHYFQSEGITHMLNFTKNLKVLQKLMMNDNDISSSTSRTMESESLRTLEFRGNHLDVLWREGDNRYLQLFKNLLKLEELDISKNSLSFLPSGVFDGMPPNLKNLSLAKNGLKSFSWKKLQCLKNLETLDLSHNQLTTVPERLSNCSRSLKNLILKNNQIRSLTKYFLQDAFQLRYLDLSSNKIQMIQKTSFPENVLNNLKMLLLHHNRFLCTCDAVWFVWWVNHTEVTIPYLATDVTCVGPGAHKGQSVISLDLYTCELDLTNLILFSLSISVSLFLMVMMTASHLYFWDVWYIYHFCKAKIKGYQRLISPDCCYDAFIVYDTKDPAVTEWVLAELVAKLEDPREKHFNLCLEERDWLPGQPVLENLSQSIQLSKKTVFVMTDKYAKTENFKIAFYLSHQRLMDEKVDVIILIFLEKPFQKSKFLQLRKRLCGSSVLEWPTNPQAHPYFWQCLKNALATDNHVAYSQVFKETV
# Method in brief: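 HEK-Blue hTLR7 cells (stable human TLR7 with SEAP reporter) were plated at 5 × 10^5 cells/mL in DMEM with 10% heat-inactivated FBS. They were treated with R848 and varying test compound concentrations at 37 °C for 20–24 h. Medium was mixed with QUANTI-Blue, incubated at 37 °C for about 30 min, and read at 620 nm. R848-only = 100% activation; untreated = 0%.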
# hTLR8 = molecular target: T2, hTLR8 (Homo sapiens, UniProt Q9NR97); test: SEAP reporter assay in HEK-Blue hTLR8 cells; assay type: cell-based
# T2 sequence (Q9NR97 27-1041): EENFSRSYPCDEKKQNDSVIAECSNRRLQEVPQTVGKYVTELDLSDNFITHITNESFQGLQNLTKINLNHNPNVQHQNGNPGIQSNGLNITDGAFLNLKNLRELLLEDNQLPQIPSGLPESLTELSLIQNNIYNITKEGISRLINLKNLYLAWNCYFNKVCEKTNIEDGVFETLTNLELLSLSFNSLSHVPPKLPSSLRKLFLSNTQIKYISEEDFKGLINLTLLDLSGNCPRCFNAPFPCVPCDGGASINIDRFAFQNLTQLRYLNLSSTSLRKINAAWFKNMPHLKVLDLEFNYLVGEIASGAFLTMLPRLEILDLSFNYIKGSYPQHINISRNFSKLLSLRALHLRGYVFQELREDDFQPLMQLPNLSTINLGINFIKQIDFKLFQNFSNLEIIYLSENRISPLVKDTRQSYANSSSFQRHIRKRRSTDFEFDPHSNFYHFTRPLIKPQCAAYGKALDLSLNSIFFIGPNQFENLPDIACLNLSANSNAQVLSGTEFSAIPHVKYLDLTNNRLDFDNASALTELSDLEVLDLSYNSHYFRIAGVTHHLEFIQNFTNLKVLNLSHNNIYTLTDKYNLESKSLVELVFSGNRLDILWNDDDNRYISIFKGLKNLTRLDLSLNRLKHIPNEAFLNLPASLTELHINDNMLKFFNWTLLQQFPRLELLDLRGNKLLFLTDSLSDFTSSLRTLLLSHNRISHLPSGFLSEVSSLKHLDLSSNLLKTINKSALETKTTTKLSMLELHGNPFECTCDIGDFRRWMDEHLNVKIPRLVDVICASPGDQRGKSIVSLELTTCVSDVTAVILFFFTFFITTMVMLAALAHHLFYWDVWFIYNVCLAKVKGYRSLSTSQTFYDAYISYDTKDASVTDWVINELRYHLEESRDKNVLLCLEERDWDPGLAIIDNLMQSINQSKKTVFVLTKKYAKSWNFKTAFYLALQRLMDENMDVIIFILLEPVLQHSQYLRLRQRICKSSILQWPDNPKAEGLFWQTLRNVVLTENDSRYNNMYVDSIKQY
# MRL/lpr mice = MRL/lpr mice SLE model; assay type: in vivo, mouse; details: female MRL/lpr mice, S14 50 mg/kg oral once daily; vs placebo
# Method in brief: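 Mice were 14-week-old female MRL/lpr, randomized by body weight, n = 12/group, treated 4 weeks. Oral test compound in 10% w/v PEG-400/1,3-propanediol/water (55:20:25): 100 mg/kg twice daily, or a second compound at 50 mg/kg once daily. Controls: hydroxychloroquine 100 mg/kg daily in saline; saline placebo. Weekly: survival, body weight, skin lesions, and fundus-vein plasma for ANA/anti-dsDNA ELISA. Endpoint: spleen weight and H&E kidney histology.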
# [1] = tested on: IL-8 mRNA (TLR7 downstream); test: RT-PCR analysis of IL-8 mRNA in R848 treated HEK-Blue TLR7 cells; assay type: cell-based, human; details: 2 μg/mL R848 treated HEK-Blue TLR7 cells
# Method in brief: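 HEK-Blue TLR7 cells were seeded at 1 × 10^6 cells/well for 24 h, then switched to serum-free medium. They were treated ± R848 with various test compound concentrations for 16 h at 37 °C. IL-8 mRNA was quantified by RT-PCR using the ΔΔCt method, with GAPDH as reference and normalization to untreated cells.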
# [2] = molecular target: T3, TLR7 extracellular domain (Macaca mulatta, UniProt B3Y653, N167Q/N389Q/N488Q/N799Q, form not given); test: ITC titration to TLR7 recombinant protein; assay type: binding, Monkey (Macaca mulatta)
# T3 sequence (B3Y653 27-839 N167Q/N389Q/N488Q/N799Q): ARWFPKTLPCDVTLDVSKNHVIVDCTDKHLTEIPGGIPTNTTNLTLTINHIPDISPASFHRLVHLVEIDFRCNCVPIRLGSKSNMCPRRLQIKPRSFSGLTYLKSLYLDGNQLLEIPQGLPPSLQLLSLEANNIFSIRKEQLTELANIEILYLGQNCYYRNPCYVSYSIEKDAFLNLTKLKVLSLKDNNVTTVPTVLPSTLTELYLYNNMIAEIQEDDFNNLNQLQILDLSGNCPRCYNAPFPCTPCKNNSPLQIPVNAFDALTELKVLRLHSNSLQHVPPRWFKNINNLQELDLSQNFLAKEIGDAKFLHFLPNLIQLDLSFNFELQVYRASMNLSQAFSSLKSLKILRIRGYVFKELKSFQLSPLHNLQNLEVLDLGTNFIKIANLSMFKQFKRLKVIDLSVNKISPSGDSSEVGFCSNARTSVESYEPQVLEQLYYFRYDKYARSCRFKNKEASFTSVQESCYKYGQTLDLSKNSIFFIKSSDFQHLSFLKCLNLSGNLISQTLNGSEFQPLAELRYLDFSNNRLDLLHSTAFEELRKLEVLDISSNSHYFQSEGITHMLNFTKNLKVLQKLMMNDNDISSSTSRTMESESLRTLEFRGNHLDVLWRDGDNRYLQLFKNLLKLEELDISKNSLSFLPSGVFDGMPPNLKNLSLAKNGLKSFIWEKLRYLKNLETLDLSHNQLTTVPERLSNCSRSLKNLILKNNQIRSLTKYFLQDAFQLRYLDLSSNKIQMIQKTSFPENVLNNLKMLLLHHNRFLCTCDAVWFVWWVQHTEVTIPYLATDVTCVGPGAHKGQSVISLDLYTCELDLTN
# Method in brief: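 Titrations used the same purified rhesus TLR7 ectodomain, at 298 K in citrate/NaOH pH 4.8, 150 mmol/L NaCl. Syringe held 1 mmol/L test compound or loxoribine; cell held TLR7, with or without the other ligand pre-added. Each run was one small injection followed by 18 injections at 180 s intervals. Kd and ΔH obtained by single-site binding model fitting.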
# [3] = 1 mmol/L loxoribine into 50 μmol/L TLR7, absence of TH-407b
IC50 (human TLR7) [nM],IC50 (hTLR8) [nM],Structure (SMILES),other results
860 ± 390,110 ± 40,Cc1ccc(C(=O)N2CCN(c3ccc([N+](=O)[O-])c4ncccc34)CC2)cc1 [Compound S2],
530 ± 90,70 ± 10,COc1ccc(C(=O)N2CCN(c3ccc([N+](=O)[O-])c4ncccc34)CC2)cc1 [Compound S4],
640 ± 210,150 ± 40,O=C(c1ccc([N+](=O)[O-])cc1)N1CCN(c2ccc([N+](=O)[O-])c3ncccc23)CC1 [Compound S5],
1070 ± 420,100 ± 70,O=C(c1ccccc1)N1CCN(c2ccc([N+](=O)[O-])c3ncccc23)CC1 [Compound S6],
1150 ± 160,100 ± 50,O=C(c1ccc(F)cc1)N1CCN(c2ccc([N+](=O)[O-])c3ncccc23)CC1 [Compound S7],
970 ± 1230,140 ± 170,O=C(c1ccc(Br)cc1)N1CCN(c2ccc([N+](=O)[O-])c3ncccc23)CC1 [Compound S8],
1280 ± 1050,80 ± 30,COc1cccc(C(=O)N2CCN(c3ccc([N+](=O)[O-])c4ncccc34)CC2)c1 [Compound S9],
3060 ± 2720,60 ± 10,COc1ccccc1C(=O)N1CCN(c2ccc([N+](=O)[O-])c3ncccc23)CC1 [Compound S10],
410 ± 330,60 ± 30,COc1ccc(C(=O)N2CCN(c3ccc([N+](=O)[O-])c4ncccc34)CC2)c(OC)c1 [Compound S11],
2120 ± 580,60 ± 30,O=C(c1cccs1)N1CCN(c2ccc([N+](=O)[O-])c3ncccc23)CC1 [Compound S12],
530 ± 110,100 ± 10,O=C(c1ccco1)N1CCN(c2ccc([N+](=O)[O-])c3ncccc23)CC1 [Compound S13],
20 ± 10,20 ± 10,O=[N+]([O-])c1ccc(-c2ccc(O)cc2)c2cccnc12 [Compound S15],
660 ± 130,1300 ± 30,O=[N+]([O-])c1ccc(-c2ccc(CO)cc2)c2cccnc12 [Compound S16],
,820 ± 40,COc1ccc(C(=O)N2CCN(c3ccc(N)c4ncccc34)CC2)cc1 [Compound S21],
,,COc1ccc(C(=O)N2CCN(c3ccc([N+](=O)[O-])c4cccnc34)CC2)cc1 [Compound S24],IL-8 mRNA level [1]: inactive
,,C=CCn1c(=O)n([C@@H]2O[C@H](CO)[C@@H](O)[C@H]2O)c2nc(N)[nH]c(=O)c21 [loxoribine],"Kd [2, 3]: 4.4 µM; ΔH [2, 3]: -5828 cal/mol; heat change upon titration ([2]; loxoribine into TLR7 in the presence of pre-mixed 500 μmol/L TH-407b): completely obliterated"

Structure (SMILES),IC50 (human TLR7) [nM],IC50 (hTLR8) [nM],other results
O=C(c1ccncc1)N1CCN(c2ccc([N+](=O)[O-])c3ncccc23)CC1 [Compound S14],3000 ± 370,60 ± 10,ANA and anti-ds-DNA antibody levels (MRL/lpr mice): no significant alterations; glomerular diameter (MRL/lpr mice): no significant alterations; skin lesion severity (MRL/lpr mice): no significant alterations; spleen index (MRL/lpr mice): no significant alterations; survival rate (MRL/lpr mice): notably lower than the placebo group
